Reference: ChEMBL document CHEMBL1151814, “Ambuic acid and torreyanic acid derivatives from the endolichenic fungus Pestalotiopsis sp” (J Nat Prod, 2009)
Active and inactive are the calls of the source. The calls are words filed in the database; no cut-off is given here.

How the values were obtained:
Format in all cases: functional, organism-based
[1] = system: Staphylococcus aureus; assay: Antibacterial activity against Staphylococcus aureus ATCC 6538 after 24 hrs by NCCLS method; details: ATCC 6538, 24 h
In short: (§1)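 Bacteria grown on Mueller-Hinton agar; inoculum from broth culture at 37 °C for 24 h, final suspension 10^6 cells/mL in MHB. Serial dilutions from 10 mg/mL DMSO stock, tested in triplicate per NCCLS recommendations. Absorbance read at 595 nm after incubation. Inhibition rate plotted against concentration to give IC50. Controls were antimicrobial peptide AMP and streptomycin.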

[2] = system: Streptococcus pneumoniae; assay: Antibacterial activity against Streptococcus pneumoniae CGMCC 1.1692 after 24 hrs by NCCLS method; details: CGMCC 1.1692, 24 h; in short: as §1
[3] = system: Escherichia coli; assay: Antibacterial activity against Escherichia coli CGMCC 1.2340 after 24 hrs by NCCLS method; details: CGMCC 1.2340, 24 h; in short: as §1
[4] = system: Candida albicans; assay: Antifungal activity against Candida albicans ATCC 10231 after 48 hrs by NCCLS method; details: ATCC 10231, 48 h
In short: (§2)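 Yeasts grown on Sabouraud dextrose agar; inoculum from broth culture at 28 °C for 48 h, final suspension 10^5 cells/mL in SDB. Serial dilutions from 10 mg/mL DMSO stock in triplicate per NCCLS. A595 read after incubation; IC50 derived from inhibition rate versus concentration plot. Fluconazole served as positive control.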

[5] = system: Geotrichum candidum; assay: Antifungal activity against Geotrichum candidum AS2.498 after 48 hrs by NCCLS method; details: AS2.498, 48 h; in short: as §2
[6] = system: Aspergillus fumigatus; assay: Antifungal activity against Aspergillus fumigatus ATCC 10894 after 48 hrs by NCCLS method
In short: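 Mould grown on potato dextrose agar; inoculum from broth culture at 28 °C for 48 h, final 10^4 mycelial fragments/mL in PDB. Compounds serially diluted from 10 mg/mL DMSO stock, triplicate wells per NCCLS. Absorbance at 595 nm after incubation; IC50 from inhibition rate plotted versus concentration. Fluconazole positive control.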

| IC50 [1] | IC50 [2] | IC50 [3] | IC50 [4] | IC50 [5] | SMILES | Activity [6] |
| --- | --- | --- | --- | --- | --- | --- |
| > 50 µM | > 50 µM | > 50 µM | > 50 µM | > 50 µM | CCCCCC1O[C@H]2C3=C(C(=O)[C@@]4(C/C=C(\C)C(=O)O)OC4[C@H]3O)C1C1C(CCCCC)OC=C3C(=O)C4O[C@]4(C/C=C(\C)C(=O)O)C(=O)C312 (stereo not given in full) | inactive |
| > 50 µM | > 50 µM | > 50 µM | > 50 µM | > 50 µM | CCCCC/C=C/C1=C(CO)C(=O)C[C@](O)(C/C=C(\C)C(=O)O)[C@H]1O | inactive |
| > 50 µM | > 50 µM | > 50 µM | > 50 µM | > 50 µM | CCC/C=C/C=C/C1=C(CO)[C@@H](O)[C@H]2O[C@@]2(C/C=C(\C)C(=O)O)C1=O | inactive |
| > 50 µM | > 50 µM | > 50 µM | > 50 µM | > 50 µM | CCC(=O)CC/C=C/C1=C(CO)[C@@H](O)[C@H]2O[C@@]2(C/C=C(\C)C(=O)O)C1=O | inactive |
| 43.9 µM | – | – | – | – | CCCCC/C=C/C1=C(CO)[C@H](O)[C@H]2O[C@@]2(C/C=C(\C)C(=O)O)C1=O [AMBUIC ACID] | inactive |
| > 50 µM | > 50 µM | > 50 µM | > 50 µM | > 50 µM | CCCCCCCC1=C(CO)[C@@H](O)[C@H]2O[C@@]2(C/C=C(\C)C(=O)O)C1=O | inactive |
| > 50 µM | > 50 µM | > 50 µM | > 50 µM | > 50 µM | CCCCC/C=C/C1=C2COC(C)(C)O[C@H]2[C@H]2O[C@@]2(C/C=C(\C)C(=O)O)C1=O | inactive |
| 27.8 µM | – | – | – | – | CCCCC/C=C/C1=C(COC(C)=O)[C@@H](O)[C@H]2O[C@@]2(C/C=C(\C)C(=O)O)C1=O | inactive |
